pEC50: −log10 of the molar value. Active and inactive are the calls of the source. No cut-off for these calls is given here.
Legend:
Saccharomyces cerevisiae [1] = experiment: Growth inhibition of yeast MDY330 carrying temperature sensitive allele of clathrin heavy chain gene assessed as cell growth at 25 uM relative to wild-type; assay type: functional; design: scale not given: the % may be the effect or the level left
Saccharomyces cerevisiae [2] = experiment: Effect on localization of chitin synthase Chs3p in CHS6 deficient yeast MDY335 assessed as induction of chitin bud scars at 25 uM by fluorescence microscopy; assay type: functional, organism-based
In short: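 chs6Δ cells (pdr5Δ snq2Δ background) grown overnight at 30°C in YPD with 25 μM compound or DMSO; cells mixed 1:1 with 2.5 mM calcofluor white in YPD for 10 min, washed twice, chitin rings scored by fluorescence microscopy.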

Saccharomyces cerevisiae [3] = experiment: Growth inhibition of wild type yeast MDY326 assessed as cell growth at 25 uM; assay type: functional; design: scale not given: the % may be the effect or the level left
In short: (§1)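 Overnight cultures (pdr5Δ snq2Δ background) diluted to OD600 0.0003 in YPD, given serially diluted compound in 30-μl cultures, grown 18–24 h at 30°C humidified; OD490 read after vortexing; growth expressed as fold inhibition relative to the same strain with DMSO.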

Saccharomyces cerevisiae [4] = experiment: Growth inhibition of gga1/2 deficient yeast MDY327 cells assessed as cell growth at 25 uM relative to wild-type; assay type: functional; design: scale not given: the % may be the effect or the level left
Saccharomyces cerevisiae [5] = experiment: Growth inhibition of apl2/4 deficient yeast MDY334 cells assessed as cell growth at 25 uM relative to wild-type; assay type: functional; design: scale not given: the % may be the effect or the level left
Saccharomyces cerevisiae [6] = experiment: Toxicity against wild type yeast MDY326 assessed as 2 fold reduction of cell growth at 150 uM; assay type: organism-based; conditions: in vivo
In short: (§2)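 Wild-type strain MDY326 (pdr5Δ snq2Δ) diluted to OD600 0.0003 in YPD, compound serially diluted into 30 μl cultures, grown 18–24 h at 30°C humidified; OD490 read after vortexing, normalized to untreated/DMSO wells; value is the concentration producing 2-fold growth inhibition.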

Saccharomyces cerevisiae [7] = experiment: Toxicity against wild type yeast MDY326 assessed as 2 fold reduction of cell growth at 130 uM; assay type: organism-based; conditions: in vivo
Saccharomyces cerevisiae [8] = experiment: Toxicity against wild type yeast MDY326 assessed as 2 fold reduction of cell growth at 95 uM; assay type: organism-based; conditions: in vivo; in short: as §2
Saccharomyces cerevisiae [9] = experiment: Toxicity against wild type yeast MDY326 assessed as 2 fold reduction of cell growth; assay type: organism-based; conditions: in vivo
In short: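 Wild-type cells (pdr5Δ snq2Δ) grown 18–24 h at 30°C in YPD with serially diluted compound; OD490 read; value is concentration giving 2-fold growth inhibition versus DMSO.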

Saccharomyces cerevisiae [10] = experiment: Inhibition of maturation of alpha-factor2 in gga2delta containing yeast MDY380 at 25 uM; assay type: functional, organism-based
In short: (§3)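 Cells treated overnight with 25 μM compound or DMSO in YPD to OD600 0.2, washed in SCMG with 50 μM compound, labeled 10 min with [35S]methionine, chased 30 min; α-factor immunoprecipitated from medium, SDS/PAGE and autoradiography.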

Saccharomyces cerevisiae [11] = experiment: Inhibition of maturation of alpha-factor2 in wild type yeast MDY326 at 25 uM; assay type: functional, organism-based; in short: as §3
Saccharomyces cerevisiae [12] = experiment: Growth inhibition of gga1/2delta containing yeast MDY327; assay type: functional, organism-based; in short: as §1
Saccharomyces cerevisiae [13] = experiment: Growth inhibition of wild type yeast MDY326 cells upto 300 uM; assay type: functional, organism-based; in short: as §1
Saccharomyces cerevisiae [14] = experiment: Growth inhibition of AP1 deficient yeast MDY334 cells upto 300 uM; assay type: functional, organism-based; in short: as §1
Saccharomyces cerevisiae [15] = experiment: Growth inhibition of gga1/2delta containing yeast MDY327 carrying wild type SNQ2 and PDR5 gene; assay type: functional, organism-based
Saccharomyces cerevisiae [16] = experiment: Degradation of Ste3p receptor in wild type yeast MDY326 cells by pulse-chase immunoprecipitation; assay type: functional, organism-based
In short: (§4)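 Cells grown at 30°C to OD600 0.2 in YPD with DMSO or compound, washed twice in SCMG containing 50 μM compound, pulse-labeled 10 min with [35S]methionine (50 μCi per OD600), chased in YPD; samples stopped with NaF/NaN3 (10 mM final) at set chase points; Ste3p immunoprecipitated from lysates, SDS/PAGE and autoradiography.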

Saccharomyces cerevisiae [17] = experiment: Degradation of Ste3p receptor in gga2delta containing yeast MDY380 by pulse-chase immunoprecipitation; assay type: functional, organism-based; in short: as §4
Saccharomyces cerevisiae [18] = experiment: Degradation of Ste3p receptor in yeast MDY330 carrying temperature sensitive allele of clathrin heavy chain gene by pulse-chase immunoprecipitation; assay type: functional, organism-based; in short: as §4
Saccharomyces cerevisiae [19] = experiment: Effect on maturation of alkaline phosphatase in wild type yeast SEY6210 at 25 uM by pulse-chase immunoprecipitation; assay type: functional, organism-based
In short: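 SEY6210 grown overnight with 25 μM compound or DMSO, pulse-labeled 5 min with [35S]methionine, chase started by adding yeast extract/cysteine/methionine; ALP immunoprecipitated from lysates at chase points; precursor and mature forms resolved by SDS/PAGE and autoradiography; apl6Δ strain run in parallel.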

Saccharomyces cerevisiae [20] = experiment: Effect on maturation of carboxyl peptidase S in wild type yeast MDY326 assessed as delay in maturation at 25 uM by pulse-chase immunoprecipitation; assay type: functional
In short: (§5)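 Cells grown overnight in YPD with 25 μM compound or DMSO, labeled 10 min with [35S]methionine, chase started by adding yeast extract/cysteine/methionine; CPS immunoprecipitated at chase points; precursor versus mature forms compared by SDS/PAGE and autoradiography.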

Saccharomyces cerevisiae [21] = experiment: Prevention of maturation of carboxyl peptidase S in gga1/2 deficient yeast MDY327 assessed as delay in maturation at 25 uM by pulse-chase immunoprecipitation; assay type: functional, organism-based; in short: as §5
Saccharomyces cerevisiae [22] = experiment: Effect on maturation of alpha-factor2 in gga2delta containing yeast MDY380; assay type: functional, organism-based
In short: (§6)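 Yeast grown at 30°C to OD600 0.2 in YPD with compound (25 μM) or DMSO, washed twice in SCMG containing 50 μM compound, pulse-labeled 10 min with [35S]methionine (50 μCi per OD600), chased 30 min in YPD, stopped with NaF/NaN3 (10 mM final); secreted α-factor immunoprecipitated from medium, resolved by SDS/PAGE and autoradiography; DMSO-treated and wild-type (MDY326) cells as reference.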

Saccharomyces cerevisiae [23] = experiment: Effect on maturation of alpha-factor2 in yeast MDY330 carrying temperature sensitive allele of clathrin heavy chain gene; assay type: functional, organism-based; in short: as §6
Saccharomyces cerevisiae [24] = experiment: Toxicity against wild type yeast MDY326 assessed as 2 fold reduction of cell growth at 14 uM; assay type: organism-based; conditions: in vivo; in short: as §2

SMILES | Activity (Saccharomyces cerevisiae [1]) [%] | Activity (Saccharomyces cerevisiae [2]) | Activity (Saccharomyces cerevisiae [3]) [%] | Activity (Saccharomyces cerevisiae [4]) [%] | Activity (Saccharomyces cerevisiae [5]) [%] | further results
O=C1/C(=C/c2ccc(O)cc2)SC(=S)N1C1CCCCC1 | <50 | inactive | 70 | <50 | 50 | 
COC(=O)Oc1c(Br)c(C)c2oc(=O)sc2c1Br | 70 | inactive | 70 | <50 | 70 | 
CC(=O)c1ccc(N2CCN(Cc3cccc(F)c3F)CC2)cc1 |  |  |  |  |  | Activity (Saccharomyces cerevisiae [6]): Toxic
CC(=O)c1ccc(N2CCN(CC3CCCC3)CC2)cc1 |  |  |  |  |  | Activity (Saccharomyces cerevisiae [7]): Toxic
COC(=O)c1ccccc1/N=C/c1c(O)c(Br)cc2oc3c(c12)CCCC3 | <50 | inactive | 70 | <50 | 50 | 
CC(=O)c1ccc(N2CCN(Cc3cccc(F)c3)CC2)cc1 |  |  |  |  |  | Activity (Saccharomyces cerevisiae [8]): Toxic
CC(=O)c1ccc(N2CCN(Cc3ccccc3C(F)(F)F)CC2)cc1 |  |  |  |  |  | Activity (Saccharomyces cerevisiae [9]): Non-toxic
CC(=O)c1ccc(N2CCN(Cc3ccccc3)CC2)cc1 |  |  |  |  |  | Activity (Saccharomyces cerevisiae [9]): Non-toxic
CC(=O)c1ccc(N2CCN(Cc3cc(F)ccc3F)CC2)cc1 | 50 | Active | 70 | <50 | 70 | Activity (Saccharomyces cerevisiae [10]): Active; Activity (Saccharomyces cerevisiae [11]): inactive
CC(=O)c1ccc(N2CCN(Cc3ccc(Cl)cc3)CC2)cc1 |  |  |  |  |  | Activity (Saccharomyces cerevisiae [9]): Non-toxic
C/C=C(\C)CN1CCN(c2ccc(C(C)=O)cc2)CC1 | 50 | Active | 70 | <50 | 70 | pEC50 (Saccharomyces cerevisiae [12]): 5.40; Activity (Saccharomyces cerevisiae [13]): inactive; Activity (Saccharomyces cerevisiae [14]): inactive; Activity (Saccharomyces cerevisiae [15]): Active; Activity (Saccharomyces cerevisiae [10]): Active; Activity (Saccharomyces cerevisiae [11]): inactive; Activity (Saccharomyces cerevisiae [16]): inactive; Activity (Saccharomyces cerevisiae [17]): inactive; Activity (Saccharomyces cerevisiae [18]): inactive; Activity (Saccharomyces cerevisiae [19]): inactive; Activity (Saccharomyces cerevisiae [20]): <2; Activity (Saccharomyces cerevisiae [9]): Non-toxic; Activity (Saccharomyces cerevisiae [21]): Active
O=C1/C(=C\c2ccc(-c3cccc(Cl)c3)o2)SC(=S)N1CCS(=O)(=O)O |  |  |  |  |  | Activity (Saccharomyces cerevisiae [22]): inactive; Activity (Saccharomyces cerevisiae [23]): inactive
CC(=O)c1ccc(N2CCN(Cc3cccc(Cl)c3Cl)CC2)cc1 |  |  |  |  |  | Activity (Saccharomyces cerevisiae [24]): Toxic
COc1ccc(CNC2C3CC4CC(C3)CC2C4)c2ccccc12 (stereo not drawn) | 70 | inactive | 70 | <50 | 70 | 
Cl.N=c1n(Cc2ccccc2)c2ccccc2n1CC(O)COc1ccccc1 (stereo not drawn) | 50 | inactive | 70 | <50 | 50 | 
CC(=O)c1ccc(N2CCN(Cc3cccs3)CC2)cc1 |  |  |  |  |  | Activity (Saccharomyces cerevisiae [9]): Non-toxic
O=C1NC(=O)/C(=C\c2cccc(Cl)c2Cl)S1 | 70 | inactive | 70 | 50 | 70 | 

SMILES | Activity (Saccharomyces cerevisiae [1]) [%] | Activity (Saccharomyces cerevisiae [2]) | Activity (Saccharomyces cerevisiae [3]) [%] | Activity (Saccharomyces cerevisiae [4]) [%] | Activity (Saccharomyces cerevisiae [5]) [%] | further results
COc1ccc(CN2CCN(Cc3cc(Br)ccc3O)CC2)cc1 |  |  |  |  |  | Activity (Saccharomyces cerevisiae [22]): inactive; Activity (Saccharomyces cerevisiae [23]): inactive
C/C=C(\C)CN1CCN(c2ccc(C(=O)OCC)cc2)CC1 |  |  |  |  |  | Activity (Saccharomyces cerevisiae [9]): Non-toxic
CC1(C(=O)NC(=S)NNC(=O)c2cccnc2)CCCCC1 | 70 | inactive | 70 | <50 | 70 | 
CCN1CCN(c2ccc(C(C)=O)cc2F)CC1 |  |  |  |  |  | Activity (Saccharomyces cerevisiae [9]): Non-toxic
CC(=O)c1ccc(N2CCN(CC3=CCCCC3)CC2)cc1 |  |  |  |  |  | Activity (Saccharomyces cerevisiae [6]): Toxic
Cc1cc(O)c(C(C)C)cc1NS(=O)(=O)c1ccc(Cl)cc1 | 70 | inactive | 70 | 50 | 70 | 
C/C=C(\C)CN1CCN(c2ccc(C(=O)O)cc2)CC1 |  |  |  |  |  | Activity (Saccharomyces cerevisiae [9]): Non-toxic
CC(=O)c1ccc(N2CCN(Cc3ccco3)CC2)cc1 | 50 | Active | 70 | 50 | 70 | Activity (Saccharomyces cerevisiae [13]): inactive; Activity (Saccharomyces cerevisiae [14]): inactive; Activity (Saccharomyces cerevisiae [10]): Active; Activity (Saccharomyces cerevisiae [11]): inactive
CC(=O)c1ccc(N2CCN(CC3CC3)CC2)cc1 |  |  |  |  |  | Activity (Saccharomyces cerevisiae [9]): Non-toxic
O=C(Nc1ccccc1)c1ccccc1/N=C/c1cc(Br)ccc1O | 70 | inactive | 70 | 50 | 50 | 
CC(=O)c1ccc(N2CCN(Cc3ccsc3)CC2)cc1 |  |  |  |  |  | Activity (Saccharomyces cerevisiae [9]): Non-toxic
CC(C)Cc1ccc(C(C)C(=O)N/N=C/c2ccc(N(C)C)cc2)cc1 (stereo not drawn) | 70 | inactive | 70 | <50 | 70 | 
O=C(N/N=C/c1c[nH]c2ccccc12)c1cc(-c2ccc(Cl)cc2)n[nH]1 | 70 | inactive | 70 | <50 | 70 | 
c1ccc(CN2CCC(NCC(c3ccccc3)c3ccccc3)CC2)cc1 | 70 | inactive | 70 | <50 | 70 | 
CCn1c2ccccc2c2cc(CNC3CCCC3)ccc21 | 70 | inactive | 70 | <50 | 70 | 
CC(=O)c1ccc(N2CCN(Cc3ccccc3F)CC2)cc1 |  |  |  |  |  | Activity (Saccharomyces cerevisiae [6]): Toxic
Cc1cc(S)n(-c2ccccc2)n1 | 50 | inactive | 70 | <50 | 50 | 

— ChEMBL document CHEMBL1147086, “Composite synthetic lethal identification of membrane traffic inhibitors” (Proc Natl Acad Sci U S A, 2007)
